Experimental data as given in ChEMBL document CHEMBL3352428, “Successes and challenges in phenotype-based lead discovery for prion diseases” (J Med Chem, 2014).

How the values were obtained:
[1] = Inhibition of mouse RML prion protein infected in mouse ScN2a-cl3 cells after 5 days; type: cell-based; details: N2a-cl3, 120 h
[2] = AUC in mouse brain at 40 mg/kg, po administered as single dose; type: ADME, organism-based; set-up: dose 40 mg/kg, route oral
[3] = Unbound fraction in mouse brain; type: ADME, tissue-based
How it was run: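 The fraction unbound in mouse brain tissue was estimated with an in vitro brain tissue binding assay.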

[4] = Volume of distribution at steady state in FVB mouse plasma at 1 mg/kg, iv administered as single dose; type: ADME, organism-based; set-up: dose 1 mg/kg, route intravenous; details: read-out: Vdss
How it was run: (§1)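 Female FVB mice were given a single dose, 1 mg/kg iv or 10 mg/kg po, and plasma and brain were analysed separately. Brain samples were whole-brain homogenate. Parameters came from concentration–time curves: Vss, clearance, half-life, Cmax, AUC, brain/plasma AUC ratio and bioavailability.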

[5] = Clearance in FVB mouse plasma at 1 mg/kg, iv administered as single dose; type: ADME, organism-based; set-up: dose 1 mg/kg, route intravenous; how it was run: as §1
[6] = Half life in FVB mouse plasma at 1 mg/kg, iv administered as single dose; type: ADME, organism-based; set-up: dose 1 mg/kg, route intravenous; how it was run: as §1
[7] = Half life in FVB mouse plasma at 10 mg/kg, po administered as single dose; type: ADME, organism-based; set-up: dose 10 mg/kg, route oral; how it was run: as §1
[8] = Cmax in FVB mouse plasma at 1 mg/kg, iv administered as single dose; type: ADME, organism-based; set-up: dose 1 mg/kg, route intravenous; how it was run: as §1
[9] = Cmax in FVB mouse plasma at 10 mg/kg, po administered as single dose; type: ADME, organism-based; set-up: dose 10 mg/kg, route oral; how it was run: as §1
[10] = Cmax in FVB mouse brain at 10 mg/kg, po administered as single dose; type: ADME, organism-based; set-up: dose 10 mg/kg, route oral; how it was run: as §1
[11] = AUC in FVB mouse plasma at 1 mg/kg, iv administered as single dose; type: ADME, organism-based; set-up: dose 1 mg/kg, route intravenous
[12] = AUC in FVB mouse plasma at 10 mg/kg, po administered as single dose; type: ADME, organism-based; set-up: dose 10 mg/kg, route oral
[13] = AUC in FVB mouse brain at 10 mg/kg, po administered as single dose; type: ADME, organism-based; set-up: dose 10 mg/kg, route oral
[14] = Ratio of drug level in brain to plasma in FVB mouse brain at 10 mg/kg, po administered as single dose; type: ADME, organism-based; set-up: dose 10 mg/kg, route oral; details: brain and plasma, read-out: BPR; how it was run: as §1
[15] = Oral bioavailability in FVB mouse […] at 10 mg/kg administered as single dose; type: ADME, organism-based; details: plasma; how it was run: as §1
[16] = Drug concentration at steady state in mouse brain assessed as total compound level in brain homogenates at 40 mg/kg/day, po measured after 3 days; type: ADME, organism-based; set-up: route oral; details: brain homogenate, read-out: Css
How it was run: (§2)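 Mice received compound mixed into a liquid rodent diet for 3 days at about 40, 80, 130 or 210 mg kg-1 day-1. Plasma and brain were collected at the end of the last dosing cycle, at a single time point, and analysed as in the single-dose PK studies. Values are total drug in brain homogenate and are treated as pseudo-steady-state concentrations.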

[17] = Drug concentration at steady state in mouse brain assessed as total compound level in brain homogenates at 80 mg/kg/day, po measured after 3 days; type: ADME, organism-based; set-up: route oral; details: brain homogenate, read-out: Css; how it was run: as §2
[18] = Drug concentration at steady state in mouse brain assessed as total compound level in brain homogenates at 130 mg/kg/day, po measured after 3 days; type: ADME, organism-based; set-up: route oral; details: brain homogenate, read-out: Css; how it was run: as §2
[19] = Drug concentration at steady state in mouse brain assessed as total compound level in brain homogenates at 210 mg/kg/day, po measured after 3 days; type: ADME, organism-based; set-up: route oral; details: brain homogenate, read-out: Css; how it was run: as §2
Brain [20] = assay: (§3) Cmax in mouse brain at 10 mg/kg, po administered as single dose; type: ADME, organism-based; set-up: dose 10 mg/kg, route oral; details: in vivo
Brain [21] = assay: (§4) AUC in mouse brain at 10 mg/kg, po administered as single dose; type: ADME, organism-based; set-up: dose 10 mg/kg, route oral; details: in vivo
Plasma = assay: (§5) AUC in mouse plasma at 10 mg/kg, po administered as single dose; type: ADME, organism-based; set-up: dose 10 mg/kg, route oral; details: in vivo
Mus musculus [22] = assay: Increase in survival in sc dosed mouse prion disease model assessed as increase in survival; type: functional
Mus musculus [23] = assay: Increase in survival in sc dosed mouse prion disease model assessed as extension of survival relative to untreated control; type: functional
[24] = as §3; type: ADME, organism-based; set-up: dose 10 mg/kg, route oral; details: brain
[25] = as §4; type: ADME, organism-based; set-up: dose 10 mg/kg, route oral; details: brain
[26] = as §5; type: ADME, organism-based; set-up: dose 10 mg/kg, route oral; details: plasma
Mus musculus [27] = assay: Antiprion activity against mouse RML prion protein infected in mouse assessed as mouse survival at 210 mg/kg/day (reference value: 118 +/- 1 days); type: organism-based
Mus musculus [28] = assay: Antiprion activity against mouse Scrapie prion protein ME7 infected in mouse assessed as mouse survival at 210 mg/kg/day (reference value: 126 +/- 2 days); type: organism-based
Cervus elaphus nelsoni = assay: Antiprion activity against elk PrpC protein infected in mouse chronic wasting disease model assessed as increase in mouse survival (reference value: 108 +/- 3 days)

## Cc1ccnc(Nc2nc(-c3ccncc3)cs2)c1
[1]
  EC50: 5000 nM
[2]
  AUC: 34.6 µM·h

## Cc1ccnc(Nc2nc(-c3ccc(-c4ccccn4)s3)cs2)c1
[3]
  fraction unbound: 0.08
[2]
  AUC: 60.2 µM·h
[4]
  Vd: 12.6 L/kg
[5]
  clearance: 151 mL/min/kg
[6]
  half-life: 1.18 h
[7]
  half-life: 0.98 h
[8]
  Cmax: 520 nM
[9]
  Cmax: 430 nM
[10]
  Cmax: 1620 nM
[11]
  AUC: 0.3 µM·h
[12]
  AUC: 0.82 µM·h
[13]
  AUC: 4.54 µM·h
[14]
  Kp: 5.53
[15]
  bioavailability: 27.3%

## Cc1cccc(Nc2nc(-c3cc4ccccc4o3)cs2)n1
[1]
  EC50: 1500 nM
[2]
  AUC: 65.4 µM·h
[16]
  concentration at 72 h: 1310 nM
[17]
  concentration at 72 h: 2700 nM
[18]
  concentration at 72 h: 3740 nM
[19]
  concentration at 72 h: 3230 nM

## Cc1ccc(Nc2nc(-c3cc(-c4ccccc4)no3)cs2)nc1
[1]
  EC50: 950 nM
[2]
  AUC: 23.2 µM·h
[16]
  concentration at 72 h: 880 nM
[17]
  concentration at 72 h: 5390 nM
[18]
  concentration at 72 h: 23300 nM
[19]
  concentration at 72 h: 12600 nM

## Cc1cccc(Nc2nc(-c3ccc(-c4ccncc4)cc3)cs2)n1
[1]
  EC50: 87 nM
Brain [20]
  Cmax: 500 nM
Brain [21]
  AUC: 1.68 µM·h

## c1ccc2cc(Nc3nc(-c4cc5ccccc5o4)cs3)ncc2c1
[1]
  EC50: 920 nM
[2]
  AUC: 10.9 µM·h

## Cc1cccc(Nc2nc(-c3ccc(N4CCOCC4)cc3)cs2)n1
[1]
  EC50: 51 nM

## Cc1cccc(Nc2nc(-c3ccc(-c4ccnn4C)cc3)cs2)n1
[1]
  EC50: 89 nM

## C(=N/Nc1ccc(-c2cnco2)cc1)/c1ccncc1
[4]
  Vd: 1.53 L/kg
[5]
  clearance: 76 mL/min/kg
[6]
  half-life: 0.22 h
[7]
  half-life: 1.01 h
[8]
  Cmax: 1760 nM
[9]
  Cmax: 830 nM
[10]
  Cmax: 460 nM
[11]
  AUC: 0.83 µM·h
[12]
  AUC: 2.06 µM·h
[13]
  AUC: 1.06 µM·h
[14]
  Kp: 0.51
[15]
  bioavailability: 24.8%

## COc1ccc(-c2csc(Nc3cc4ccccc4cn3)n2)cc1OC
[2]
  AUC: 6.3 µM·h
[16]
  concentration at 72 h: 30 nM
[17]
  concentration at 72 h: 60 nM
[18]
  concentration at 72 h: 140 nM
[19]
  concentration at 72 h: 320 nM

## Cc1ccc(Nc2nc(-c3ccncc3)cs2)nc1
[1]
  EC50: 1600 nM
[2]
  AUC: 9.7 µM·h

## Cc1cccc(Nc2nc(-c3ccc(-c4cccnc4)cc3)cs2)n1
[1]
  EC50: 68 nM
Brain [20]
  Cmax: 2460 nM
Brain [21]
  AUC: 10.9 µM·h
Plasma
  AUC: 15.6 µM·h

## O=C(CN1CCCC1)Nc1ccc(Cc2ccc(NC(=O)CN3CCCC3)cc2)cc1
Mus musculus [22]
  Survival: 20%
Mus musculus [23]
  Activity: 12%

## c1ccc2cc(Nc3nc(-c4ccncc4)cs3)ncc2c1
[2]
  AUC: 59.1 µM·h
[16]
  concentration at 72 h: 20 nM
[17]
  concentration at 72 h: 80 nM
[18]
  concentration at 72 h: 40 nM
[19]
  concentration at 72 h: 100 nM

## O=C(Nc1nc(-c2ccc(-c3ccccc3)cc2)cs1)C1CC1
[24]
  Cmax: 4340 nM
[25]
  AUC: 18.6 µM·h
[26]
  AUC: 12.7 µM·h

## Cc1cccc(Cn2cc(-c3ccc(-c4cccnc4)cc3)cn2)n1
[1]
  EC50: > 10000 nM

## Cc1cccc(Nc2nc(-c3ccc(-c4ccccc4)cc3)cs2)n1
[3]
  fraction unbound: 0.08
[1]
  EC50: 1300 nM
[2]
  AUC: 303 µM·h
[16]
  concentration at 72 h: 8700 nM
[17]
  concentration at 72 h: 19300 nM
[18]
  concentration at 72 h: 31800 nM
[19]
  concentration at 72 h: 37400 nM
[4]
  Vd: 2.46 L/kg
[5]
  clearance: 15.3 mL/min/kg
[6]
  half-life: 2.16 h
[7]
  half-life: 4.65 h
[8]
  Cmax: 2490 nM
[9]
  Cmax: 1660 nM
[10]
  Cmax: 2450 nM
[11]
  AUC: 2.78 µM·h
[12]
  AUC: 11.2 µM·h
[13]
  AUC: 29.1 µM·h
[14]
  Kp: 2.6
[15]
  bioavailability: 40.3%
Brain [21]
  AUC: 9.78 µM·h
Plasma
  AUC: 6.99 µM·h
Mus musculus [27]
  Survival: 204 days
Mus musculus [28]
  Survival: 214 days
Cervus elaphus nelsoni
  Survival: 237 days

## Cc1ccc(Nc2nc(-c3ccc(-c4ccccn4)s3)cs2)nc1
[1]
  EC50: 1200 nM
[2]
  AUC: 4.6 µM·h
